We go through nine molecules from ChEMBL document CHEMBL1157296, “Cytotoxic and antimicrobial benzophenones from the leaves of Tovomita longifolia” (2006).

In brackets after ≈: the same amount, converted by molar mass. Activity calls are given as the source filed them. The rule behind the calls is not given here.

Common to all, as to assay type: functional
One assay deals with MCF7. In words: Cytotoxicity against human MCF7 cells. The gist of the method: (§1)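 Human cancer cell lines of breast (MCF-7), CNS (SF-268) and lung (H-460) origin were tested by the Monks et al. method. All three lines were used throughout to monitor fractions and isolated compounds.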
For another assay, the system named is NCI-H460. In words: Cytotoxicity against human H460 cells. The gist of the method: as §1
In another assay the test system is SF-268. Put plainly: Cytotoxicity against human SF268 cells. In outline: as §1
In another assay the test system is Escherichia coli. In words: Antimicrobial activity against Escherichia coli ATCC 9637.
Assay [1] concerns Salmonella enterica subsp. enterica serovar Gallinarum. Put plainly: Antimicrobial activity against Salmonella gallinarum ATCC 9184.
Another assay relates to Klebsiella pneumoniae. Put plainly: Antimicrobial activity against Klebsiella pneumoniae ATCC 10031.
Assay [2] deals with Mycolicibacterium smegmatis. Put plainly: Antimicrobial activity against Mycobacterium smegmatis ATCC 607.
The test system of a further assay is Candida albicans. Put plainly: Antimicrobial activity against Candida albicans ATCC 10231.
The next assay has as its system Staphylococcus aureus. In words: Antimicrobial activity against Staphylococcus aureus ATCC 6538.
For another assay, the system named is Pseudomonas aeruginosa. In words: Antimicrobial activity against Pseudomonas aeruginosa ATCC 27853.

As to `COc1cccc2c1C(=O)c1c(O)c3c(c(O)c1C2=O)C[C@@](O)(C(=O)CO)C[C@@H]3O[C@H]1C[C@H](N)[C@H](O)[C@H](C)O1` [DOXORUBICIN], the GI50 amounted to 0.38 µg/mL (≈ 0.699 µM) in the assay on MCF7, 0.42 µg/mL (≈ 0.773 µM) with NCI-H460 and 0.5 µg/mL (≈ 0.92 µM) in the assay on SF-268.
In the case of `CC(C)=CCC[C@]1(C)Oc2c(c(O)cc(O)c2C(=O)c2ccccc2)C[C@@H]1O`, the GI50 is 6.8 µg/mL (≈ 17.8 µM) in the assay on MCF7, 6.5 µg/mL (≈ 17 µM) in the assay with NCI-H460 and 5.6 µg/mL (≈ 14.6 µM) in the assay with SF-268. Besides, the result (in the assay on Escherichia coli; in assay [1]; with Candida albicans; with Staphylococcus aureus; in the assay with Pseudomonas aeruginosa) was inactive. Moreover, the MIC (in the assay on Klebsiella pneumoniae; in [2]) was 25 µg/mL (≈ 65.4 µM) in each case.
As to `C=C(C)[C@H](O)CC/C(C)=C/Cc1c(O)cc(O)c(C(=O)c2ccccc2)c1O`, the result in the assay with MCF7, in the assay on NCI-H460 and in the assay with SF-268 was inactive.
`CC(C)=CCC/C(C)=C/COc1cc(O)c(C(=O)c2ccccc2)c(O)c1`: the GI50 turned out to be 4.8 µg/mL (≈ 13.1 µM) with MCF7, 4.4 µg/mL (≈ 12 µM) with NCI-H460 and 2 µg/mL (≈ 5.46 µM) with SF-268. Also, the result (with Escherichia coli; in assay [1]; with Klebsiella pneumoniae; in the assay on Candida albicans; in the assay on Pseudomonas aeruginosa) was inactive. Also, the MIC (in [2]; in the assay on Staphylococcus aureus) was 12.5 µg/mL (≈ 34.1 µM) each time.
Turning to `CN[C@@H]1[C@H](O[C@H]2[C@H](O[C@H]3[C@H](O)[C@@H](O)[C@H](N=C(N)N)[C@@H](O)[C@@H]3N=C(N)N)O[C@@H](C)[C@]2(O)C=O)O[C@@H](CO)[C@H](O)[C@H]1O.CN[C@@H]1[C@H](O[C@H]2[C@H](O[C@H]3[C@H](O)[C@@H](O)[C@H](N=C(N)N)[C@@H](O)[C@@H]3N=C(N)N)O[C@@H](C)[C@]2(O)C=O)O[C@@H](CO)[C@H](O)[C@H]1O.O=S(=O)(O)O.O=S(=O)(O)O.O=S(=O)(O)O` [STREPTOMYCIN SULFATE], the MIC is 6.25 µg/mL in the assay with Escherichia coli; 3.12 µg/mL in assay [1]; 3.12 µg/mL against Klebsiella pneumoniae; 12.5 µg/mL in [2]; 12.5 µg/mL in the assay on Staphylococcus aureus; 1.56 µg/mL in the assay on Pseudomonas aeruginosa. Also, the outcome in the assay on Candida albicans was inactive.
Take `C=C(CCC=C(C)C)[C@H](O)Cc1c(O)cc(O)c(C(=O)c2ccccc2)c1O`: the 50% growth inhibitory concentration (GI50) in the assay on MCF7 was found to be 6.7 µg/mL (≈ 17.5 µM); in the assay with NCI-H460, 7.8 µg/mL (≈ 20.4 µM); in the assay with SF-268, 6.5 µg/mL (≈ 17 µM).
For `C[C@@H]1[C@H](O)[C@@H](C)/C=C/C=C/C=C/C=C/C=C/C=C/C=C/[C@H](O[C@@H]2O[C@H](C)[C@@H](O)[C@H](N)[C@@H]2O)C[C@@H]2O[C@](O)(C[C@@H](O)C[C@@H](O)[C@H](O)CC[C@@H](O)C[C@@H](O)CC(=O)O[C@H]1C)C[C@H](O)[C@H]2C(=O)O`, the result (in the assay with Escherichia coli; in assay [1]; with Klebsiella pneumoniae; in [2]; in the assay on Staphylococcus aureus; with Pseudomonas aeruginosa) was inactive.
For `CC(C)=CCC/C(C)=C/Cc1c(O)cc(O)c(C(=O)c2ccccc2)c1O`, the result (in the assay with MCF7; in the assay on NCI-H460; with SF-268; in the assay with Escherichia coli; in assay [1]; with Klebsiella pneumoniae) was inactive. Besides, the result in the assay with Candida albicans, in the assay with Staphylococcus aureus and with Pseudomonas aeruginosa was inactive. In addition, 50 µg/mL (≈ 136 µM) was the least that counted as inhibitory in assay [2] (MIC).
`CC1(C)CCC[C@]2(C)Oc3c(c(O)cc(O)c3C(=O)c3ccccc3)C[C@@H]12`: the figures for the GI50 in the assay on MCF7, with NCI-H460 and with SF-268 were 1.8 µg/mL (≈ 4.91 µM), 2.1 µg/mL (≈ 5.73 µM) and 1.7 µg/mL (≈ 4.64 µM), respectively. Besides, the result with Escherichia coli and with Candida albicans was inactive. Further, the MIC in [1] worked out at 12.5 µg/mL (≈ 34.1 µM); in the assay with Klebsiella pneumoniae it was 6.25 µg/mL (≈ 17.1 µM); in assay [2], 6.25 µg/mL (≈ 17.1 µM); against Staphylococcus aureus it was 12.5 µg/mL (≈ 34.1 µM); in the assay on Pseudomonas aeruginosa it was 12.5 µg/mL (≈ 34.1 µM).
